An excerpt weighted towards active compounds, which were near 1.8% of everything screened.
M4 antag: antagonists of human muscarinic M4 receptor (CHRM4); P08173; CHO-hM4 cells, ACh EC80, Fluo-8 calcium fluorescence; inhibition, % at 3 µM; 360,000 tested, 0.73% active;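 active = inhibition above its plate's cutoff, the mean inhibition of sample wells plus 3 SD, cut at about 27% in these data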;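 also: 0% = acetylcholine EC80 with DMSO and 100% = DMSO without agonist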
Target sequence (P08173 whole entry, looked up): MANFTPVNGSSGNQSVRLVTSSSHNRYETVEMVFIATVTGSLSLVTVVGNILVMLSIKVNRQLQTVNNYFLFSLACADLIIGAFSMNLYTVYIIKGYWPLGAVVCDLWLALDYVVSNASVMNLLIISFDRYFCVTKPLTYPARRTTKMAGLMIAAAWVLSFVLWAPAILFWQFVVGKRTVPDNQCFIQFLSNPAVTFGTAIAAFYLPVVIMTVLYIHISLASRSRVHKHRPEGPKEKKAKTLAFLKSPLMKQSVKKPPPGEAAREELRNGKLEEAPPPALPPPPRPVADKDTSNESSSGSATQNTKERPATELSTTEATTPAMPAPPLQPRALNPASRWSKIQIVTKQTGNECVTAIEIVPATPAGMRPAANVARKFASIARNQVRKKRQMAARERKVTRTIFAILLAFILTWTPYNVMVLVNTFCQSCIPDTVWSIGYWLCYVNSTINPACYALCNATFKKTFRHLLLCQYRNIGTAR
CHRM4 PAM: potentiates acetylcholine response at human M4 receptor. P08173. CHO-K1 hM4/Gqi5, Fluo-8 calcium fluorescence, ACh EC20; 0% = ACh EC20, 100% = maximal ACh. activation, % at 3 µM. 360,000 tested, 0.4% active. AID 624126;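 active = activation above its plate's cutoff, the mean activation of sample wells plus 3 SD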
M5 ag: agonists of human muscarinic M5 receptor (CHRM5). CHO-K1 hM5 cells, Fluo-8 calcium fluorescence; 0% DMSO wells, 100% maximal acetylcholine response. AID 624037. 360,000 tested, 0.19% active. P08912. activation, % at 3 µM;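 active = activation above the run's mean over test compounds plus 3 SD, cut at about 23% in these data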;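 also: signal is peak over basal fluorescence ratio across the kinetic read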
CHRM4 agonist: agonists of human muscarinic M4 receptor (CHRM4). activation, % at 3 µM. P08173. 360,000 tested, 0.14% active. CHO-K1 hM4/Gqi5, Fluo-8 calcium fluorescence; vehicle 0%, full acetylcholine response 100%;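 active = activation above the run mean over all test wells plus 3 SD, cut at about 32% in these data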;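 also: peak over basal fluorescence ratio per well then scaled between controls; 0% = DMSO wells and 100% = acetylcholine at EC100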
M5 antag: antagonists of human muscarinic M5 receptor (CHRM5). P08912. CHO-hM5 cells, Fluo-8 calcium fluorescence, ACh EC80. inhibition, % at 3 µM. 360,000 tested, 0.59% active. AID 624040;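 active = inhibition above a per-plate cutoff, the mean of that plate's test compounds plus 3 SD, cut at about 27% in these data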;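 also: 0% = acetylcholine EC80 with DMSO and 100% = DMSO without agonist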
M5 PAM: potentiates acetylcholine response at human M5 receptor; P08912; CHO-K1 hM5, Fluo-8 calcium, ACh EC20 PAM; 0% = ACh EC20, 100% = ACh EC100; activation, % at 3 µM; 360,000 tested, 0.3% active; AID 624038;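 active = activation above the run cutoff, the mean activation of all test compounds plus 3 SD, cut at about 18% in these data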
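Replicates: One well per compound, no replicates | System: Human M5 receptor in CHO-K1 cells | Benchmarks: Low control EC20 acetylcholine (0%), high control EC100 acetylcholine (100%) | Probe or stimulus: Acetylcholine, EC20 level | Times: Fluo-8 loading 80 min at 37 °C plus 30 min room temperature | Signal: Intracellular calcium via Fluo-8 fluorescence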
Numbers without * were called inactive.

SMILES | M4 antag | CHRM4 PAM | M5 ag | CHRM4 agonist | M5 antag | M5 PAM
c1ccc(C2[C@H]3CN(CC4CCCCC4)[C@H](c4ccccc4)C34CC2(c2ccccc2)C4)cc1 (some centres undefined) | 7.3 | -5.3 | -2.8 | 1.9 | -6.2 | 4.6
O=C(NCc1ccco1)c1ccccc1-c1ccccc1 | -2.0 | 3.3 | -4.4 | -0.6 | -8.8 | 8.8
O=C(C1CCC(C(=O)N2CCc3ccccc32)CC1)N1CCc2ccccc21 (centres undefined) | -3.5 | -2.3 | -4.3 | -0.2 | -1.4 | -0.9
CCOc1ccc(NC(=O)CC2S/C(=N/N=C3CCCCCC3)NC2=O)cc1 (centres undefined) | 2.0 | 4.7 | -4.8 | 0.5 | -2.1 | 7.1
Cc1c(C2(O)CCCCC2)[nH]c2cc(C(F)(F)F)ccc12 | 33.3* | -18.5 | -2.4 | 11.2 | 4.7 | -27.8
O=C1CCCCC(=O)[C@H](OC(=O)c2ccccc2)C[C@H](c2ccccc2)O1 | -20.6 | 8.9 | 1.2 | 1.8 | 9.1 | -6.1
COc1cc(/C=C2\SC(=S)N(C(C(=O)O)c3ccccc3)C2=O)ccc1O (centres undefined) | 21.6 | -21.4 | 40.3* | 40.4* | 27.1* | -20.4
CN(Cc1ccc(Cl)cc1)C(=O)CNC(=O)C12CC3CC(CC(C3)C1)C2 | -3.6 | 12.3 | -0.9 | 4.3 | 0.9 | 4.7
CS(=O)(=O)N1CCN(C/C=C/c2ccccc2)CC1 | -4.7 | 19.4* | -5.7 | 1.2 | -4.5 | -1.6
S=C(Nc1ccc(Cl)cc1Cl)N1CCOCC1 | 6.2 | 21.1* | 1.7 | 1.3 | -5.2 | 2.9
CCc1cc(C(=O)OC)c(NC(=O)c2ccoc2C)s1 | 5.5 | 9.1 | 1.4 | -0.4 | -9.4 | 8.0
NC1=NC[C@@H](CC2CCCCC2)N1CCc1cc(C(F)(F)F)cc(C(F)(F)F)c1 | 23.9 | -14.0 | -3.2 | -0.7 | 45.1* | -19.6
CCN1C(=C(C#N)C#N)C=Cc2cc(C)ccc21 | 4.6 | 1.1 | -5.6 | 0.8 | -1.3 | 0.7
Cc1ccc(-c2nc3c4ccccc4ccn3c2Cc2ccccc2)cc1 | -10.8 | 7.6 | -2.3 | -0.6 | -5.7 | -0.6
Fc1cc(Cl)ccc1Nc1nc(NCc2ccccc2)nc2ccsc12 | 6.2 | -6.5 | 0.8 | 0.5 | -1.4 | -3.3
CCOc1ccc(NC(=O)CCC(=O)NNC(=O)COc2ccc(C)cc2)cc1 | 1.1 | -3.0 | -1.6 | 11.5 | 30.1* | -16.2
c1ccn2cc(C34CC5CC(CC(C5)C3)C4)nc2c1 | 60.0* | -27.3 | -17.9 | 2.4 | 9.6 | -19.2
COc1ccc(NC(=O)c2nnn(CC(=O)Nc3ccc4c(c3)OCO4)c2N)cc1OC | 2.2 | 2.0 | -5.8 | 0.2 | 19.0 | -6.1
O=C(NCCc1ccccc1)C(=O)c1cn(CC(=O)N2CCCC2)c2ccccc12 | 5.2 | 7.0 | -3.1 | 4.7 | 27.3* | -9.7
C=CCN1C(=O)c2ccc(C(=O)OCC(=O)N(CC)c3c(N)n(Cc4ccccc4)c(=O)[nH]c3=O)cc2C1=O | -0.9 | 2.1 | 2.9 | 0.1 | -3.6 | 11.8
O=C(O)c1ccc([N+](=O)[O-])cc1-c1cc([N+](=O)[O-])ccc1C(=O)O | 10.5 | 2.1 | 3.5 | 1.2 | 8.2 | 6.7
NC(=O)CSc1nc(O)cc(=O)n1-c1ccccc1 | 0.0 | 16.8* | -0.9 | 0.6 | 2.1 | 1.5
OCCN1CCN(c2ncnc3c2ncn3[C@H]2CN(Cc3cccc(C(F)(F)F)c3)C[C@@H](CO)O2)CC1 | -8.4 | -0.3 | 0.3 | 0.8 | 3.4 | 0.2
O=C(O)CSc1nnc(CSc2nc3ccccc3s2)n1-c1ccccc1 | -17.9 | 12.2 | -3.7 | 0.8 | -3.6 | 20.2*
Nc1c(C(=O)c2ccc(Cl)cc2)sc2nsc(SCCN3CCOCC3)c12 | 0.9 | -2.6 | 9.1 | 3.7 | 6.1 | -7.1
SMILES | M4 antag | CHRM4 PAM | M5 ag | CHRM4 agonist | M5 antag | M5 PAM
CC1Oc2ccccc2N(CC(=O)NC2CC2)C1=O (centres undefined) | -14.7 | -3.1 | -2.8 | 2.1 | 9.6 | -2.4
C[C@H](CO)N1C[C@H](C)[C@@H](CN(C)C(=O)NC2CCCCC2)Oc2ccc(NC(=O)CCC(F)(F)F)cc2C1=O | -0.1 | 24.3* | 2.2 | 1.7 | -0.8 | 7.0
CN(C)CCCNC(=S)NCC(c1ccc(Cl)cc1Cl)c1c[nH]c2ccccc12 (centres undefined) | 28.8* | -10.8 | -5.1 | 15.6 | 6.6 | 3.2
Cc1ccnc(Nc2nc(-c3ccccc3)cs2)c1 | -4.1 | -10.9 | 9.8 | 0.0 | -16.9 | 21.9*
Cc1sc2ncnc(N3CCC(C(=O)N(C)CC(=O)Nc4ccccc4Cl)CC3)c2c1C | 10.7 | -2.1 | -0.8 | 19.8 | -0.8 | -16.1
CCN(CC(=O)NCCc1ccc(S(N)(=O)=O)cc1)Cc1ccccc1 | -0.6 | -5.0 | 0.3 | 1.0 | -5.1 | 3.1
O=C1NC(=Nc2ccccc2Cl)S/C1=C\c1cc([N+](=O)[O-])ccc1O | -5.6 | -11.6 | 31.5* | 8.9 | 12.3 | -3.2
CCOC(=O)[C@H]1[C@H]2COc3ccccc3[C@@H]2N2C(=O)c3cc(OC)c(OC)cc3NC(=O)[C@@]12C | 35.1* | -3.3 | 0.2 | 1.4 | 10.6 | 1.1
CC(c1ccccc1)C(OC(=O)c1cccc([N+](=O)[O-])c1C(=O)O)c1ccccc1 (centres undefined) | -3.5 | 1.3 | -0.7 | 0.5 | 12.5 | 8.2
CC(=O)Nc1ccc(S(=O)(=O)NCc2ccc(C(=O)NCCN(C)Cc3ccccc3)cc2)cc1 | -7.5 | 0.9 | -1.2 | 0.0 | 10.2 | -4.0
CC1=CC(C)(C)NC(=S)N1c1cccc2cc(S(=O)(=O)O)ccc12 | 7.2 | -9.5 | -0.2 | 15.0 | 27.3* | -14.2
Cc1ccccc1CNC(=O)c1ccccc1NS(C)(=O)=O | -3.3 | 2.5 | -4.5 | 1.2 | -3.9 | 19.0*
O=C(NCc1cccnc1)c1cccc2c1C(=O)N(Cc1cccnc1)C2 | 0.4 | 7.2 | -6.3 | 1.4 | -3.7 | 18.6*
C[C@@H](CO)NC(=O)[C@H]1O[C@@H](n2cnc3c(N)ncnc32)[C@H](O)[C@@H]1O | 0.0 | 0.6 | 3.7 | 0.3 | 2.1 | 3.3
Cc1ccc2nc(-c3ccccc3)cc(C(=O)N(C)CC(=O)Nc3ccccc3Br)c2c1 | 12.1 | -11.0 | -2.1 | 16.9 | 16.3 | -20.4
CC(C)(C)c1ccc(NC(=O)C2CCCN(c3cnccn3)C2)cc1 (centres undefined) | 0.6 | 6.0 | -3.4 | 7.0 | 5.8 | 2.9
O=C(NCc1ccccn1)c1ccc(-c2ccccc2)cc1 | -5.9 | 1.3 | 1.6 | 2.3 | -25.7 | 2.2
COc1ccc(OCCSc2nc3nc(C)cc(C)n3n2)cc1 | 4.7 | -0.4 | 4.3 | -0.2 | 1.2 | 1.4
O=C(CNC(=O)c1ccccn1)N=Nc1c(O)[nH]c2ccccc12 | -11.5 | -4.7 | -2.1 | 4.3 | 12.4 | -7.0
Cn1c(N)c(C(=O)CSc2nc3ccccc3c(=O)n2CCCN2CCOCC2)c(=O)n(C)c1=O | -17.6 | -3.3 | -1.2 | 5.5 | 4.9 | -9.6
CN(C)CC#CCOC(c1ccccc1)c1ccccc1 | 27.2* | -23.6 | -16.9 | -0.1 | 26.3 | -34.8
